Hits are enriched below; roughly 4% of the tested compounds scored in any of these assays.
DAGLB inh: DAGLB lipase inhibitors, primary screen, biochemical, fluorescence, HTS. Diacylglycerol lipase-beta (Homo sapiens), Q8NCG7. 340,000 compounds, 0.059% hits. AID 504411, 2011. inhibition, % at 5.17 µM. HEK293T DAGLB membrane lysate, EnzChek fluorogenic substrate; in the data active = inhibition above about 34%;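 note: 0% = enzyme with vehicle and 100% = wells lacking enzyme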
Target sequence (Q8NCG7 whole entry, looked up): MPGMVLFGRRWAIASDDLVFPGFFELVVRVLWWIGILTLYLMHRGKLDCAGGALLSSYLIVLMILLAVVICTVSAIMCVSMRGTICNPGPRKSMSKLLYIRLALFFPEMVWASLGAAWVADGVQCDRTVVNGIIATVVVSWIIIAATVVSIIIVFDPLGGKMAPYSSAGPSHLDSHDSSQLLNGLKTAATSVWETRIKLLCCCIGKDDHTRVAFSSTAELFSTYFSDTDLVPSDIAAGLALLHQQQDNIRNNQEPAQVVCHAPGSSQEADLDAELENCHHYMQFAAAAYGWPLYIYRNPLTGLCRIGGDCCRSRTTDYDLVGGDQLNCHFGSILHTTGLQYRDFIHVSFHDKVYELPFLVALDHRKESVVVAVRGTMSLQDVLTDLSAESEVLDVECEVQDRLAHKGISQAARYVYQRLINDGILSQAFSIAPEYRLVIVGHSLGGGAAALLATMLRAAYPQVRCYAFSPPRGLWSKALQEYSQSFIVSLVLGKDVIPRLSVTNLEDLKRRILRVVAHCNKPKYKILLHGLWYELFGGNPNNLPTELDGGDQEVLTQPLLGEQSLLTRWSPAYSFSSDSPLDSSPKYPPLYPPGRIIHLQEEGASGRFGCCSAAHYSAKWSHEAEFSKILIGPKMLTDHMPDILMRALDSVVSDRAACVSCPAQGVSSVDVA
TAAR1 ag: human TAAR1 agonists, primary screen, Fluo-8 calcium fluorescence, CHO RD-HGA16 cells; Trace amine-associated receptor 1 (Homo sapiens), Q96RJ0; vehicle wells 0%, saturating PEA agonist 100%; activation, % at 3 µM; 360,000 compounds, 0.99% hits; AID 624467, 2012;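 active = activation above the mean activation of all test compounds in the run plus 3 SD, cut at about 38% in these data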
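Benchmarks: low control DMSO, high control PEA (EC100); System: CHO RD-HGA16 cells carrying human TAAR1 plus Gα16; Detection: Fluo-8 fluorescence, 5 s baseline then 140 s kinetic read; Schedule: 17-24 h plating, Fluo-8 75 min 37 °C, 30 min RT; Read-out basis: % activation from peak over basal fluorescence ratio, DMSO-to-PEA scaled.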
GPR7 antagonist: GPR7 receptor antagonists, primary screen, cell-based, fluorescence, single concentration | GPR7-expressing cells, fluorescence antagonist assay | inhibition, % at 4.4 µM | 290,000 compounds, 1.1% hits | AID 1861, 2009; in the data active = inhibition above about 16%, passing the limit was not always enough;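 note: cells stimulated with the agonist NPW; 0% = agonist with vehicle and 100% = vehicle without agonist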
TAAR1 antagonist: human TAAR1 antagonists, primary screen, Fluo-8 calcium fluorescence, CHO RD-HGA16 cells. AID 624466, 2012. antagonist. inhibition, % at 3 µM. 360,000 compounds, 1.5% hits;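 active = inhibition above a per-plate cutoff, the mean inhibition of test compounds on that plate plus 3 SD, cut at about 49% in these data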;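 note: 0% = DMSO plus EC80 beta-PEA response and 100% = DMSO alone without agonist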
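Material: CHO RD-HGA16 cells bearing hTAAR1; compound dosing: one-point dosing, 3 µM nominal final; schedule: dye loading 75 min at 37 °C, then 30 min room temperature; measured by: calcium fluorescence with Fluo-8; control set: vehicle and agonist controls; replication: n of 1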
MPTP block: mitochondrial permeability transition pore inhibitors, primary screen, biochemical, isolated mouse mitochondria, absorbance. Ca2+ swelling absorbance, 30 min. AID 602449, 2012. 360,000 compounds, 1.4% hits. inhibition, % at 10 µM;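 active = inhibition of 50% or more, scaled per plate between neutral and stimulator controls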;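 note: 0% = DMSO wells given calcium and 100% = 1 mM EGTA wells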
Starred values were filed as active, the others as inactive; · = not tested or not shown.

SMILES	DAGLB inh	TAAR1 ag	GPR7 antagonist	TAAR1 antagonist	MPTP block
COc1cccc(NC(=O)CN(C)C(=O)c2cn(-c3ccccc3)nc2-c2cccnc2)c1	1	12	·	44	0
COc1ccccc1NC(=O)c1[nH]c(C)c(C(C)=O)c1C	-3	2	-8	5	-2
COc1ccc(C(=O)N/C(=C\c2ccc(Cl)cc2)C(=O)NCc2ccncc2)cc1	2	2	·	-12	-1
CC(C)Cc1ccc(CN2C(C)C(=O)N(Cc3cn(Cc4ccco4)nn3)CCS2(=O)=O)cc1 (centres undefined)	·	-2	·	-7	-6
COc1ccc(CNC(=O)c2cccc3c(-c4cnn(C)c4)coc23)cc1OC	·	7	·	28	16
O=C(NCc1ccco1)c1cccc2c1C(=O)c1ccc(N3CCCC3)cc1S2(=O)=O	-5	23	·	53*	0
O=C1OCC2=C1C(c1ccc(F)cc1)c1cc3c(cc1N2)OCCO3 (centres undefined)	0	-3	19*	-22	2
Cc1cccc(NC(=S)/N=C(\N)Nc2nc(C)c3ccccc3n2)c1	-4	0	6	-18	33
COc1cc(CNCc2ccccn2)ccc1OCc1ccc(Cl)cc1Cl	4	45*	14	16	25
C=CCc1cccc2cc(C(=O)N(CC)CC)c(=O)oc12	0	2	-11	106*	-1
O=C1CCCC2=C1C(c1ccncc1)c1c(nc(SCc3ccccc3Cl)[nH]c1=O)N2 (centres undefined)	4	12	-12	5	-2
O=C(COc1ccc(S(=O)(=O)N2CCCC2)cc1Cl)Nc1ccc2c(c1)OCO2	-1	10	-1	50*	0
CCCCN1CC(COCc2ccccc2)Oc2cccc(OCc3ccc(OC)cc3)c2S1(=O)=O (centres undefined)	-23	6	·	-1	0
O=C(c1cn(-c2ccccc2)nc1-c1cccs1)N1CCN(c2ccccn2)CC1	0	11	-1	49*	-1
CC(C)=CCc1c(O)ccc2c1OC(c1ccc(O)c(O)c1)CC2=O (centres undefined)	2	14	-9	57*	3
CC(C)Oc1cc(F)ccc1-c1cc(C(=O)Nc2ccccc2)[nH]n1	·	0	·	54*	2
O=C(NCc1csc(-c2cccs2)n1)Nc1ccc(F)cc1F	-4	8	8	-15	6
O=C1c2cccc3c([N+](=O)[O-])ccc(c23)C(=O)N1Cc1cccnc1	-4	7	24*	21	2
CC(=O)Nc1sc(/C(C#N)=C\c2cccc(Cl)c2)nc1-c1ccc(C)cc1	-76	33	-5	52*	36
CC(C)(C)OC(=O)N1CCCC(C(=O)Nc2cccc(C(=O)NCCc3ccccc3)c2)C1 (centres undefined)	-3	13	·	49*	0
Cc1nn(-c2ccccc2)c2c1C(c1ccc([N+](=O)[O-])cc1)N1C(=N2)C(=O)Nc2ccccc21 (centres undefined)	8	5	-5	51*	0
Cc1ccccc1NC(=O)c1ccc(C)c(S(=O)(=O)Nc2ccccn2)c1	-1	6	-11	-9	-2
O=C(Nc1ccc([N+](=O)[O-])cc1)c1cc2ccccc2nc1Cl	5	9	3	51*	32
Cc1ccc(C)c(OCC(=O)N/N=C/c2c(C)nn(-c3ccccc3)c2Cl)c1	·	11	5	53*	·
N#Cc1c(Cl)nc(N/N=C/c2ccccc2)c(Cl)c1Cl	1	10	-6	29	0
SMILES	DAGLB inh	TAAR1 ag	GPR7 antagonist	TAAR1 antagonist	MPTP block
CC(=O)NCCc1nc2ccccc2n1CCOc1ccccc1	-1	39*	-13	-23	1
COc1ccc(OCc2nc3c4c(ncn3n2)-c2ccccc2CC42CCCC2)cc1	-2	-1	-10	19	35
C[C@@H]1CCCCO[C@H](CN(C)Cc2ccc3c(c2)OCO3)[C@@H](C)CN([C@H](C)CO)C(=O)c2cc(NC(=O)c3ccccc3)ccc2O1	1	-1	·	-3	-1
COc1ccc(/C=C2\CN(Cc3ccccc3)C/C(=C\c3ccc(OC)cc3OC)C2=O)c(OC)c1	4	13	-16	57*	3
C[C@H](CO)N1C[C@H](C)[C@@H](CN(C)C(=O)c2cnccn2)Oc2cc(C#CCC3CCCC3)ccc2S1(=O)=O	-3	4	·	-1	-1
COc1cc(OC)c(N(C)S(=O)(=O)c2cccc(C(=O)OCC(=O)NCc3ccco3)c2)cc1Cl	-2	20	9	51*	0
CNC(=O)c1ccc(NC(=O)c2ccc3c(=O)n4c(nc3c2)CCC4)cc1	-2	13	·	53*	-2
COc1ccc(CN2C(=O)CN(S(C)(=O)=O)CC2(C)C(=O)Nc2c(C)cccc2C)cc1OC (centres undefined)	·	1	·	-14	0
O=C(CCN1CCCO1)N1CCCC(Nc2cccc(F)c2)C1 (centres undefined)	-3	1	·	-10	-2
O=C(Nc1ccc(N=Nc2ccccc2)cc1)c1ccccc1Cl	21	-1	-3	49*	4
O=C(CNCc1ccccc1)Nc1ccc(F)cc1	-2	3	-4	-23	2
CCN(CC)c1ccc2cc(-c3nnc(-c4ccncc4)o3)c(=O)oc2c1	-77	40*	41*	23	-3
CCCC(=O)NC1=C(Cl)C(=O)c2ccccc2C1=O	0	54*	·	52*	23
O=C(Nc1ccccc1)c1cccc(S(=O)(=O)Oc2ccc([N+](=O)[O-])cc2)c1	4	7	26*	24	48
CC(C)(C)c1ccc(C#C[C@@H]2C=C[C@@H](O)[C@@H](COC(=O)Nc3ccccc3)O2)cc1	·	5	·	14	·
CC(C)NC(=O)C1(C)CN(S(C)(=O)=O)CC(=O)N1CC(F)(F)F (centres undefined)	·	1	·	-12	-1
COC(=O)c1cc2c(C)c(C)c3ccccn3c-2c1C(=O)OC	5	17	6	63*	-3
O=S(=O)(c1ccccc1F)N1CCN(c2nc(-c3cccnc3)nc3ccccc23)CC1	-2	13	·	57*	-2
CN1CCN(C(=O)c2ccc(Cc3cn(C)c4ccccc34)nc2)CC1	·	4	·	-8	-1
CCOC(=O)C(NCc1ccc(OC)cc1)(NC(C)=O)C(F)(F)F (centres undefined)	-3	-1	10	18	0
Cc1ccc(-c2cc(C(=O)N3CCN(c4ncccn4)CC3)c3cc(Br)ccc3n2)o1	3	24	-5	59*	-2
CC(C)(CSc1ncccn1)NS(=O)(=O)c1ccccc1	0	9	-3	-6	-1
CC(Oc1ccc(Cl)cc1Cl)c1nc(-c2ccc(NC(=O)c3cccnc3)cc2)no1 (centres undefined)	-1	9	3	57*	2

Compound activity as filed in PubChem BioAssay.
